# Screening data deposited in PubChem BioAssay by several laboratories.
# Diaphorase act: counter-screen for diaphorase-based assays: diaphorase activators and chemical reducers; Diaphorase/resazurin coupled assay, resorufin fluorescence, 16 min; hits give high values; 1 = vehicle wells, 0 = NADH-free wells; activation factor at 20 µM; hit rate 0.005% among 190,000;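 active = diaphorase activity raised at least twofold by the compound at 20 µM; inactive = activation factor below 2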
#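 Material: Clostridium kluyveri diaphorase, purified enzyme; Quantity: enzyme 0.07 U/mL final; Medium: HEPES pH 7.4 buffer with MgCl2 and Tween 20; Dosing: single compound dose of 20 µM, 1% DMSO final; Schedule: 16 min reaction at room temperature; Measured by: red resorufin fluorescence at 544/590 nm excitation/emission.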
# L major viab: inhibitors of Leishmania major promastigote growth | inhibition, % at 10 µM | Leishmania major promastigotes, resazurin fluorescence viability | hit rate 9% among 200,000;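 note: promastigotes grown with compound for 44 hours at 28 °C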
# PfGluPho inh: PfG6PD (Plasmodium falciparum) enzyme inhibition | PfGluPho enzyme, NADPH resazurin-diaphorase fluorescence | inhibition, % at 20 µM | hit rate 0.78% among 350,000 | AID 504690;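 active = inhibition reaching at least a set limit at 20 µM in the primary screen, cut at about 59% in these data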;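 note: 0% = DMSO wells with substrate and 100% = DMSO wells lacking glucose-6-phosphate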
# Diaph inh CS: inhibits diaphorase or chemically oxidizes, flagging diaphorase assay artifacts; hit rate 0.69% among 190,000; AID 1217; diaphorase resazurin-to-resorufin fluorescence, NADH, 16 min; bacterial (C. kluyveri) enzyme, not human; inhibition, % at 20 µM;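 active = primary screen inhibition at 20 µM above a set limit, cut at about 50% in these data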;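 note: plate controls were DMSO with full reaction for no effect and wells lacking NADH for full effect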
#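 Test system: bacterial diaphorase enzyme (C. kluyveri); Quantity: 0.14 U/mL diaphorase, enzyme working solution; Times: reaction incubation of 16 min at room temperature; Measured by: fluorescence of resorufin formed from resazurin, Ex 544/Em 590 nm; Benchmarks: positive control minus NADH, DMSO neutral control.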
# Redox H2O2 prof: compounds producing H2O2 with reducing agent – biochemical, NIH compound library profiling, artefact control for MLSCN library redox annotation, primary screen | DTT-dependent redox cycling H2O2, phenol red/HRP absorbance; 100% = 100 µM peroxide control, 0% = buffer | hit rate 0.03% among 200,000 | AID 878 | activation, % at 10 µM;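 active = activation of at least 50% relative to the plate's high and low controls in the primary single-dose screen; inactive = activation below 50%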;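 note: compound incubated with DTT at 0.8 mM final as the reducing agent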
# G6PDH CS: L. mesenteroides G6PDH inhibition counter-screen | inhibition, % at 5 µM | AID 1020 | hit rate 0.12% among 200,000 | Purified L. mesenteroides G6PDH, diaphorase/resazurin coupled fluorescence, 45 min
# * marks the source's active call; other numbers are inactive results; . = not tested or not shown. This is one part of a sample in which hits are shown more often than they occur. Cut-off read from the data, not from the text of the source, unless noted: active = inhibition above about 50%; inactive = the rest.
SMILES,Diaphorase act,L major viab,PfGluPho inh,Diaph inh CS,Redox H2O2 prof,G6PDH CS
Cc1cccc(/C=C/C(=O)c2ccc(NC3=NCCCS3)cc2)c1,0.9,77.0*,-0.4,6.2,0.6,6.3
OC(COc1cccc2ccccc12)CN1CCN(c2ccc(Cl)cc2)CC1 (centres undefined),.,.,22.7,.,.,.
S=c1[nH]nc(-c2ccccn2)n1/N=C/c1cccc2ccccc12,0.7,50.0*,22.0,27.9,0.1,10.2
CC1CC(C)CN(C(=O)C(NS(=O)(=O)c2ccc(Br)s2)c2ccccc2)C1 (centres undefined),0.9,80.9*,11.2,12.3,0.2,4.8
O=C(Nc1ccc(S(=O)(=O)N2CCCCC2)cc1)c1ccc(CN2CCc3ccccc3C2)cc1,1,99.1*,5.9,3.5,1.1,4.0
CC(C)(C)c1ccc(OCC(=O)N2CCN(c3ccccn3)CC2)cc1,.,.,1.1,.,.,.
CCOC(=O)c1ccc(S(=O)(=O)Nc2ccc3cn[nH]c3c2)cc1,0.8,67.9*,-7.7,19.2,-7.4,5.2
O=C(COc1ccc(-c2ccccc2)cc1)N/N=C/c1cc(O)ccc1Br,0.8,70.1*,-7.6,23.1,-0.8,-15.9
COC(=O)c1ccccc1NC(=O)/C=C/c1cc(OC)c(OC)c(OC)c1,1,-4.0,8.5,3.3,0.2,-1.1
COc1cccc(N(CC(=O)NC2CCCCC2)C(=O)CCC(=O)Nc2nccs2)c1,.,.,2.9,.,.,.
Cc1ccc(S(=O)OCC(=O)Nc2cc(Cl)ccc2N2CCOCC2)cc1 (centres undefined),0.8,98.8*,4.8,18.4,-0.8,7.3
Brc1ccc(-c2nnc3sc(CNCc4ccc5c(c4)OCO5)cn23)cc1,0.9,85.4*,-11.2,6.5,-0.2,-31.8
COc1ccc2cc(C(=O)NCc3ccco3)c(=O)oc2c1,0.9,-2.3,7.9,9.0,2.7,-8.9
CC(=O)c1cc(-c2nc3ccccc3n2C)n(C)c1,0.9,15.5,8.1,13.9,2.5,9.9
Cc1[nH]n(-c2ncc(-c3ccc(Cl)cc3)s2)c(=O)c1C(c1ccc(Cl)cc1)C(C#N)C#N (centres undefined),0.7,98.7*,-4.4,31.9,0.8,-4.2
Cc1cccc(NC(=O)CCc2ccccc2)c1C,.,.,-1.8,.,.,.
CC1CCCC(C)N1CC(O)COc1ccc(Cl)cc1 (centres undefined),0.9,48.1,-9.0,5.2,-0.9,15.6
Cc1ccc(NC(=O)CSc2nc(N)c3c4c(sc3n2)CSC(C)(C)C4)cc1,0.8,87.9*,3.3,24.0,1.3,10.6
O=C(N/N=C/c1ccc([N+](=O)[O-])o1)C1CC1,0.8,99.9*,-4.4,22.0,-1.1,9.4
O=c1[nH]c2ccccc2n2c(=S)[nH]nc12,.,.,16.1,.,.,.
CNCCOc1ccccc1C(C)(C)C,0.9,2.4,10.3,13.4,0.4,1.6
CN(C)S(=O)(=O)c1ccc(Cl)c(NC(=O)COC(=O)CCC2CCCCC2)c1,.,.,18.4,.,.,.
O=C(/C=C/c1cccc([N+](=O)[O-])c1)Nn1c(-c2ccccc2F)nc2ccccc2c1=O,0.9,-2.1,-39.9,7.7,-0.3,1.7
COC(=O)c1ccccc1NC(=S)NC(NC(=O)c1ccccc1[N+](=O)[O-])C(Cl)(Cl)Cl (centres undefined),0.7,95.6*,-1.1,28.3,1.9,-0.5
Cc1ccc(C(=O)Nc2cc3[nH]c(=O)oc3cc2C)cc1,.,.,4.2,.,.,.
SMILES,Diaphorase act,L major viab,PfGluPho inh,Diaph inh CS,Redox H2O2 prof,G6PDH CS
Cc1ccc2c(Cl)cc(Cl)c(OCC(=O)Nc3cccc(S(N)(=O)=O)c3)c2n1,0.8,71.3*,0.7,23.6,0.1,12.4
C=CCSc1nnc(NC(=O)CCN2C(=O)C3CC=CCC3C2=O)s1 (centres undefined),.,.,6.2,.,.,.
CC(=O)c1cccc(NC(=S)NC(=O)c2cccc(C)c2)c1,0.7,51.1*,19.1,25.8,.,5.5
CC1CCN(c2nnc(-c3cccs3)c3ccccc23)CC1,0.8,25.9,17.5,21.8,0.6,-36.5
O=C(c1ccsc1)N1CCCC(N2CCN(c3cccc(Cl)c3)CC2)C1 (centres undefined),.,.,-3.0,.,.,.
CC(C)NCCCCOc1cccc(Br)c1,0.9,99.4*,-4.6,13.4,0.2,10.7
COc1ccc(NC2=Nc3cccc4cccc2c34)cc1OC,1,34.0,-12.5,0.9,3.2,3.7
COc1ccc2cc(C(N)=O)/c(=N/NC(=O)c3ccco3)oc2c1,0.2,0.8,27.5,76.5*,-0.4,-17.0
CCC(=O)N1CCN(c2ccc(NC(=O)c3ccc([N+](=O)[O-])o3)cc2Cl)CC1,1,100.5*,49.5,1.8,-1.0,1.5
COc1ccc(S(=O)(=O)N2CCN(Cc3ccccc3OC)CC2)cc1,.,.,16.9,.,.,.
CCSc1nnc(NC(=O)C2CCN(S(=O)(=O)c3c(C)c(C)cc(C)c3C)CC2)s1,0.8,2.0,.,16.3,-0.5,6.7
CCCCCCNC(=O)CC(NS(=O)(=O)c1ccc(NC(C)=O)cc1)C(C)C (centres undefined),0.8,-7.8,-22.4,17.7,0.0,9.3
CC(=O)c1ccc(OC(=O)N(c2ccccc2)c2ccccc2)cc1,0.9,1.9,-0.1,13.2,-0.2,-0.1
CC(/C=C/c1ccccc1)=N\Nc1nc(-c2ccccc2)cs1,0.7,69.1*,17.7,26.2,1.1,-45.6
CCN1CCN(c2ccc(NC(=O)c3ccc([N+](=O)[O-])o3)cc2Cl)CC1,1,100.7*,35.7,-1.4,-0.9,2.9
OC(COc1ccc2ccccc2c1)CN1CCCC1 (centres undefined),0.9,74.1*,2.4,8.4,1.9,-0.1
CCC(C)(C)n1nnnc1C(c1ccncc1)N1CCC(Cc2ccccc2)CC1 (centres undefined),0.9,90.7*,-0.7,11.4,-0.1,1.7
CC1CCCC(NC(=O)CN(C)CC(=O)Nc2ccc(F)cc2)C1C (centres undefined),.,.,-8.3,.,.,.
COc1cc(C(=O)NCc2nnc(SCC(=O)NCc3ccco3)o2)cc(OC)c1OC,.,.,-5.4,.,.,.
CCOC(=O)c1sc2ncn(C(CC)C(=O)OC)c(=O)c2c1C (centres undefined),0.8,17.9,-1.7,22.5,0.8,5.6
c1ccc2c(c1)[nH]c1c(N3CCCC3)ncnc12,0.8,58.0*,17.3,15.7,0.9,2.4
Cc1ccsc1C1Nc2ccc3ncccc3c2C2=C1C(=O)CC(C)(C)C2 (centres undefined),0.5,6.2,45.1,52.7*,1.5,14.1
C/C(=N\Nc1nc2ccccc2[nH]1)c1ccc(C)o1,0.9,65.0*,21.7,9.3,-0.2,-12.7
COc1cccc(NC(=O)CSc2nc3ccsc3c(=O)n2-c2ccc(C(=O)O)cc2)c1,0.9,0.2,-3.1,5.1,-0.5,0.6
FC(F)(F)c1ccccc1NC(=S)NC1CCN(Cc2ccccc2)CC1,0.8,75.9*,-9.9,15.5,-0.6,15.7
